# TAAR1 agonist = human TAAR1 agonists, primary screen, Fluo-8 calcium fluorescence, CHO RD-HGA16 cells; vehicle wells 0%, saturating PEA agonist 100%; activation, % at 3 µM; 0.99% of 360,000 active;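 active means activation above the mean activation of all test compounds in the run plus 3 SD, cut at about 38% in these data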
#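 Repeats: no replicates (n 1) | Material: CHO-derived RD-HGA16 cells with stable Gα16 and human TAAR1 | Technique: Kinetic Fluo-8 calcium fluorescence | Schedule: 17-24 h seeding, 75 min 37 °C dye, 30 min RT | Evaluation: % activation from peak over basal fluorescence ratio, DMSO-to-PEA scaled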
# TAAR1 antag = human TAAR1 antagonists, primary screen, Fluo-8 calcium fluorescence, CHO RD-HGA16 cells; Trace amine-associated receptor 1 (Homo sapiens), Q96RJ0; antagonist; inhibition, % at 3 µM; 1.5% of 360,000 active; AID 624466, 2012;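 active means inhibition above a per-plate cutoff, the mean inhibition of test compounds on that plate plus 3 SD, cut at about 49% in these data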;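 further: 0% = DMSO plus EC80 beta-PEA response and 100% = DMSO alone without agonist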
#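 Material: CHO RD-HGA16 cells bearing hTAAR1; compound dosing: one-point dosing, 3 µM nominal final; schedule: dye loading 75 min at 37 °C, then 30 min room temperature; measured by: calcium fluorescence with Fluo-8; control set: vehicle and agonist controls; replication: n of 1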
# V1R ag counter = agonists of human V1a receptor, primary screen, counter-screen for OXTR agonist project, fluorescence, CHO-V1R cells | Vasopressin V1a receptor (Homo sapiens), P37288 | Fluo-8 calcium fluorescence, agonist mode; 0% DMSO, 100% 3 nM vasopressin | activation, % at 3 µM | 0.25% of 320,000 active | AID 2797, 2010;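 active means activation above the mean activation of all tested compounds plus 3 SD, per screening run, cut at about 20% in these data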;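 further: signal is peak over basal fluorescence ratio across a 100 second FLIPR read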
# Target sequence (P37288 whole entry, looked up): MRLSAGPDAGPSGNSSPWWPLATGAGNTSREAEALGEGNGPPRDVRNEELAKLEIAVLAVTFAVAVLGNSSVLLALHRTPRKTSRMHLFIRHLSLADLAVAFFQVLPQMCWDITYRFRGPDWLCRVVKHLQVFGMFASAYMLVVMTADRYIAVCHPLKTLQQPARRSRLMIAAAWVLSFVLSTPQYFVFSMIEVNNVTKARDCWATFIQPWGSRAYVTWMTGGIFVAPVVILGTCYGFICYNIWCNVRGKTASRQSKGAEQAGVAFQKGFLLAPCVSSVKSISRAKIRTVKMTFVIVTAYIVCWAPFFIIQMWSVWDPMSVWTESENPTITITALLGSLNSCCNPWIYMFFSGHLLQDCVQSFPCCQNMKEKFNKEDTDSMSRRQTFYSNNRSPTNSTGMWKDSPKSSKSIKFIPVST
# OXTR agonist = human OXTR agonists, primary screen, fluorescence, CHO-OTR cells, Fluo-8 calcium; Oxytocin receptor (Homo sapiens), P30559; Fluo-8 calcium fluorescence; normalized: DMSO 0%, oxytocin 100%; activation, % at 3 µM; 0.32% of 320,000 active; AID 2435, 2010;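 active means activation above the mean of all tested compounds plus 3 SD, cutoff set per screening run, cut at about 20% in these data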;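 further: peak over basal fluorescence ratio from a 100 s FLIPR kinetic read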
# OXTR potentiator = human OXTR potentiators, primary screen, fluorescence, CHO-OTR cells, Fluo-8 calcium; Fluo-8 calcium fluorescence, potentiator mode; 0% = oxytocin EC15, 100% = EC100; Oxytocin receptor (Homo sapiens), P30559; activation, % at 3 µM; AID 2445, 2010; 0.061% of 320,000 active;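 active means activation above that plate's cutoff, the mean activation of tested compounds plus 3 SD, cut at about 6.6% in these data, passing the limit was not always enough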;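 further: 100% uses oxytocin at 75 nM as the full agonist control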
#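 Material: human OTR in CHO cells. Compound: 3.0 µM, one dose. Timing: compound 6 min at room temperature before oxytocin, 100 s read. Evaluation: % activation of max/min ratio relative to oxytocin controls. Replication: single well per compound, singlicate. Signal: Fluo-8 calcium dye fluorescence.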
# TAAR1 ag conf = human TAAR1 agonists, retest of hits, confirmation, Fluo-8 calcium fluorescence, CHO RD-HGA16 cells; shares compounds with TAAR1 agonist; scaled: DMSO 0%, maximal phenethylamine 100%; activation, % at 3 µM; 82% of 2,400 active;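 active means activation above a cutoff set at the run's mean compound activation plus 3 SD, cut at about 39% in these data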
# Ga16 ag counter = nonselective calcium mobilization agonists, CHO-Ga16 cells, counter-screen for hTAAR1 agonist project, cell-based, fluorescence, CHO-Ga16 parental line; 50% of 2,400 active; AID 651787, 2012; shares compounds with TAAR1 agonist; Fluo-8 calcium fluorescence; normalized to maximal ATP response, DMSO zero; activation, % at 3 µM;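 active means activation above the run cutoff, the mean activation over all tested wells plus 3 SD, cut at about 12% in these data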;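 further: 0% = DMSO wells and 100% = maximal ATP response on the peak over basal ratio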
# TAAR1 desensitize = TAAR1 desensitization by agonist hits, confirmation, counter-screen for TAAR1 agonist project, cell-based, fluorescence, tachyphylaxis; shares compounds with TAAR1 agonist; CHO RD-HGA16 hTAAR1, Fluo-8 calcium, beta-PEA response inhibition; inhibition, % at 3 µM; 46% of 2,400 active; AID 651951, 2012;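 active means inhibition above the run cutoff, the mean inhibition of all test compounds plus 3 SD, cut at about 49% in these data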;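 further: beta-PEA stimulus applied at its EC80; loss of beta-PEA calcium signal after compound pretreatment read as receptor desensitization; 0% = DMSO with beta-PEA at EC80 and 100% = DMSO alone without agonist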
# Ga16 antag count = inhibition of ATP-evoked calcium response in CHO-Ga16 cells, counter-screen for TAAR1 agonist project, cell-based, fluorescence. shares compounds with TAAR1 agonist. CHO-Ga16 ATP-induced calcium, Fluo-8 fluorescence. inhibition, % at 3 µM. 39% of 2,400 active;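 active means inhibition above the plate's mean compound inhibition plus 3 SD, computed per plate, cut at about 22% in these data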;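 further: 0% = EC80 ATP with DMSO and 100% = DMSO wells without ATP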
# Starred values were filed as active, the others as inactive; . = no result shown. The list is not random: actives were taken first. Their share in the collection is about 2.3%.
SMILES,TAAR1 agonist,TAAR1 antag,V1R ag counter,OXTR agonist,OXTR potentiator,TAAR1 ag conf,Ga16 ag counter,TAAR1 desensitize,Ga16 antag count
CCOC(=O)C1CCN(C(=S)Nc2ccccc2)CC1,4.9,-15.7,0.2,0.6,-7.3,.,.,.,.
CCc1c(-c2cccc(Br)c2)ncn1CCc1ccccc1OC,28.1,29.0,.,.,.,.,.,.,.
COc1ccccc1N(C)S(=O)(=O)c1ccc(C(=O)N(C)Cc2cccc(OC)c2OC)cc1,4.8,31.1,.,.,.,.,.,.,.
CCCCCC(=O)NNC(=O)c1c(O)c2ccccc2n(CC)c1=O,48.2*,7.9,0.5,-0.7,-6.4,18.5,24.1*,-3.1,0.0
NC(=O)c1ccc(Nc2nc(C(N)COCc3ccccc3)cs2)cc1 (centres undefined),2.4,-0.5,.,.,.,.,.,.,.
COC(=O)c1sc(NC(=S)NC(=O)c2ccccc2Cl)nc1C,50.4*,-14.8,9.7,2.7,-2.0,29.3,22.9*,11.3,12.1
CC(C)C(C)NC(=O)Cn1cnc2c(oc3ccccc32)c1=O (centres undefined),2.1,-0.9,0.1,1.0,-0.8,.,.,.,.
COc1ccc(N(CN2C(=O)C3CCCCC3C2=O)C(=O)c2ccco2)cc1 (centres undefined),0.2,21.8,-0.4,-0.9,-4.8,.,.,.,.
O=C(CSc1nc2ccccc2s1)NC(=O)NCc1ccco1,3.3,-10.5,-0.1,-1.1,-2.1,.,.,.,.
CCCn1c(SCC(=O)Nc2ccccc2Cl)nc(O)cc1=O,20.3,14.7,.,.,.,.,.,.,.
Nc1[nH]c(C(=O)c2ccccc2)c(-c2ccccc2C(F)(F)F)c1C(=O)NCCc1cccs1,47.9*,-3.2,.,.,.,29.5,3.6,20.7,12.7
CCOC(=O)Nc1ccc2c(c1)Cc1cc([N+](=O)[O-])ccc1-2,0.0,-2.9,.,.,.,.,.,.,.
O=C1/C(=C\c2cc(Cl)c(O)c(Cl)c2)SC(=S)N1Cc1ccccc1,110.9*,97.2*,.,.,.,187.7*,258.1*,107.1*,106.2*
CCOC(=O)c1ccc(NC(=S)N2CCSC2c2ccc(Br)cc2)cc1 (centres undefined),138.2*,103.3*,37.3*,47.6*,-14.3,129.7*,92.7*,101.6*,84.7*
COc1ccc2c(c1)C(SCC(=O)NCCc1ccccc1)CC(C)(C)O2 (centres undefined),67.8*,61.2*,-0.3,-2.4,-0.1,72.9*,0.9,76.2*,15.7
CCCCCc1c(-c2ccc(Br)cc2)ncn1CCc1ccccc1OC,71.0*,27.3,.,.,.,74.1*,7.3,48.5,25.5*
COc1cccc([C@@H](NC(=O)C(F)(F)F)[C@@H]2CCCC=C2c2ccccc2)c1,0.4,-2.4,.,.,.,.,.,.,.
Cc1cc(/C=C2\C(=N)N3N=C(CC(=O)N4CCOCC4)SC3=NC2=O)c(C)n1Cc1ccccc1,-0.4,-14.3,0.1,0.6,3.6,.,.,.,.
